Tests used:
Zinc finger protein GLI1 [1] = target: T1, Zinc finger protein GLI1 (Homo sapiens, UniProt P08151); test: Inhibition of human Gli1 expressed in mouse C3H10T1/2 cells assessed as inhibition of transcriptional activity after 24 hrs by luciferase reporter gene assay
T1 sequence (P08151 whole entry): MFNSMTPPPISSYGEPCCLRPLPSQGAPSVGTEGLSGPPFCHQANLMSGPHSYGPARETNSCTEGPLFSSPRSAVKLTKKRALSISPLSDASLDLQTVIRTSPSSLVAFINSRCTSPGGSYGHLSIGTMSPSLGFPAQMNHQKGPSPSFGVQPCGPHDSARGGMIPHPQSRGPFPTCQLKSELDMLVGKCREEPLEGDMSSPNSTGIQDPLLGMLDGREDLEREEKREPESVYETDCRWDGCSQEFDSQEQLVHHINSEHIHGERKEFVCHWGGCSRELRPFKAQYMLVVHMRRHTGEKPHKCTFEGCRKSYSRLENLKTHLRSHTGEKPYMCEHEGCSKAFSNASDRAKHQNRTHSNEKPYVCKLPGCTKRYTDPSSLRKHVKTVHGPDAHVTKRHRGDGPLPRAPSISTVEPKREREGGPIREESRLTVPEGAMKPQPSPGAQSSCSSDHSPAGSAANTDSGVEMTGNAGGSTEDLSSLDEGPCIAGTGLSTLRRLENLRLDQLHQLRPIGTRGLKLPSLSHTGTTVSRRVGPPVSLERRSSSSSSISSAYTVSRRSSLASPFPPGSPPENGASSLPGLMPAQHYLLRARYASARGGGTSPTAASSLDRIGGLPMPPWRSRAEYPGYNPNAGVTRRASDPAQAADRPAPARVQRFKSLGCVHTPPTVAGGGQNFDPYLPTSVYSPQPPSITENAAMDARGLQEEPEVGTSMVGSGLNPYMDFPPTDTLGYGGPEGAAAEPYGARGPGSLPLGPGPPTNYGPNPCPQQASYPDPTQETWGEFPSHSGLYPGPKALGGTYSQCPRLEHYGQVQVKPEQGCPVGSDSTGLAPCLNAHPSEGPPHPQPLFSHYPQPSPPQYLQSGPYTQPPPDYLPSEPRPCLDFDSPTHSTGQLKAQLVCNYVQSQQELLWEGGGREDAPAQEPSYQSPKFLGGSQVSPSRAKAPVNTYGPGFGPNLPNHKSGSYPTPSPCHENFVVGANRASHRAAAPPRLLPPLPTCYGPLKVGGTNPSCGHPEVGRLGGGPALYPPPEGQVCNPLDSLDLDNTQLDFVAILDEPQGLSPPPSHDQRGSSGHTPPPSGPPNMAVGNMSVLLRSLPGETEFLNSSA
How it was run: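 C3H10T1/2 cells transiently transfected overnight with GliLuc-BS, pRL-TK Renilla control and human Gli1 (or mouse Gli2 for Gli2 lines), 250 ng/mL each for the Gli plasmids. Firefly/Renilla dual-luciferase ratio normalized to DMSO, triplicates. Dose–response IC50 from curve fitting.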

Zinc finger protein GLI1 [2] = target: T1, Zinc finger protein GLI1; test: Inhibition of human Gli1-mediated transcriptional activity in human Rh30 cells after 24 hrs by luciferase reporter gene assay
How it was run: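 Rh30 cells without Gli1 transfection, transfected overnight with GliLuc-BS (500 ng/mL) and pRL-CMV (2.5 ng/mL), then replated in 96-well plates. Compound given in RPMI-1640/10% FBS for 24 h at 37 °C. Firefly luminescence divided by Renilla and normalized to DMSO-treated cells (0% inhibition), triplicates.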

Row | IC50 (Zinc finger protein GLI1 [1]) | IC50 (Zinc finger protein GLI1 [2]) | Compound
1 | 1.6 µM | – | CCCN(C(=O)C(C)c1cccc(C(=O)c2ccccc2)c1)c1ccc2[nH]ccc2c1 (configuration not stated) [2-(3-Benzoylphenyl)-N-(1H-indol-5-yl)-N-propylpropanamide]
2 | – | 40 µM | CN(C)c1ccccc1CN1CCCN(Cc2ccccc2N(C)C)C1c1ccncc1 [2-((3-(2-(dimethylamino)benzyl)-2-(pyridin-4-yl)-tetrahydropyrimidin-1(2H)-yl)methyl)-N,N-dimethylbenzenamine]
